Screening data from PubChem BioAssay.
MC4R ag barr – MC4R agonists recruiting beta-arrestin, primary screen, cell-based, luminescence, agonist arm of biased-ligand search. Melanocortin receptor 4 (Homo sapiens), P32245. U2OS MC4R beta-arrestin complementation; percent of melanotan II response, DMSO zero. activation, % at 8.9 µM. actives 0.98% (n = 360,000). AID 540308, 2011;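 active = activation above a per-plate cutoff, the mean activation of sample wells on that plate plus 3 SD, cut at about 8% in these data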
Target sequence (P32245 whole entry, looked up): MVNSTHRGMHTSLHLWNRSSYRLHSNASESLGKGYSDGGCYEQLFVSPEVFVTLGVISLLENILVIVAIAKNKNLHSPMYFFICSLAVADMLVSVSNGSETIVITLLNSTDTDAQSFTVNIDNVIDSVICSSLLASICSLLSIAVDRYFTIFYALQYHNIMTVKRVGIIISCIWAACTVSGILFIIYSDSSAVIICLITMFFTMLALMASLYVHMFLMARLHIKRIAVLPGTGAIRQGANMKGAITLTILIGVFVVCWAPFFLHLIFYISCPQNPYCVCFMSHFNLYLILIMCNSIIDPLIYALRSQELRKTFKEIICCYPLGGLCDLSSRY
NLRP3 yeast inh – NALP3 inflammasome inhibitors in reconstituted yeast, primary screen, luminescence, uHTS | actives 0.39% (n = 330,000) | Yeast reconstituted NLRP3/ASC/caspase-1, beta-gal luminescence, 24 h | inhibition, % at 10 µM | AID 2825, 2010;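 active = inhibition of 50% or more; inactive = inhibition below 50%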;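 also: plate controls were induced DMSO wells for no effect and uninduced yeast grown without galactose for full effect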
NALP1 yeast inh – NALP1 inflammasome inhibitors in reconstituted yeast, colorimetric, S. cerevisiae, triplicate retest; inhibition, % at 10 µM; actives 0.61% (n = 280,000); AID 2071, 2009; S. cerevisiae NALP1/ASC/caspase-1 growth, X-gal OD620, 72 h; in the data active = inhibition mostly above about 24%, no sharp cut-off; inactive = mostly below about 32%
Bfl-1 A1 inh – caspase 3/7 activation in MEF A1-2A-BIM cells, primary screen, A1 inhibitor project, cell-based, luminescence, HTS. Caspase-Glo 3/7 luminescence, 3 h; percent of clofoctol response, vehicle zero. AID 2462, 2010. caspase activation, % (concentration not given with the values). actives 0.066% (n = 330,000);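 active = over half of replicate activation scores above 10%, or exactly half above 10 with the replicate mean above 10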
Tb MetRS inh – T. brucei MetRS inhibitors, primary screen, biochemical, luminescence; inhibition, % at 11.9 µM; actives 0.4% (n = 360,000); purified T. brucei MetRS, ATP depletion, Kinase-Glo luminescence; AID 624268, 2012;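 active = inhibition above a per-plate cutoff of the control wells' mean inhibition plus 3 SD, cut at about 5.5% in these data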;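 also: 0% = DMSO wells median and 100% = median of wells with control inhibitor compound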
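assay system = parasite MetRS enzyme | timing = 15 min preincubation, 2 h reaction, all 25 °C | evaluation = percent inhibition relative to median high and low control wells | medium = HEPES buffer containing pyrophosphatase, BSA, spermine, DTT | compound = single dose, 11.9 µM final nominal, 0.9% final DMSO | detection = Kinase-Glo luminescence, ATP depletion format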
MC4R antag cAMP – MC4R antagonists of cAMP signaling, primary screen, cell-based, TR-FRET, antagonist arm of biased-ligand search; Melanocortin receptor 4 (Homo sapiens), P32245; AID 540295, 2011; MC4R-expressing cells, MTII-stimulated cAMP, LANCE TR-FRET; inhibition, % at 6.5 µM; actives 0.48% (n = 360,000);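 active = inhibition above its plate's cutoff, the mean of tested wells on that plate plus 3 SD, cut at about 29% in these data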;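 also: 0% = Melanotan II alone and 100% = Melanotan II plus saturating MCL0020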
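Assay system: human MC4R-expressing U2OS cells; reagent: Melanotan II stimulation of cells; dosing: 6.5 µM single dose; timing: compound 30 min, challenge 1 h, detection 1 h; signal: TR-FRET cAMP assay; replicates: one well per compound, no replicates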
NALP3 yeast conf – NALP3 inhibitors retested in yeast, confirmation, luminescence, single concentration | shares compounds with NLRP3 yeast inh | yeast expressing human NALP3 | inhibition, % at 10 µM | actives 81% (n = 1,300) | AID 435006, 2010; in the data active = inhibition above about 48%
Casp1-ASC yeast – CASP1-PYCARD signaling inhibition in yeast, confirmatory test, counterassay for NLRP3 inhibitor program, one-dose; shares compounds with NLRP3 yeast inh; inhibition, % at 10 µM; yeast expressing Caspase-1-ASC, luminescence counter screen; actives 66% (n = 1,000); AID 488784, 2010
NALP3 yeast rt – NALP3 inhibitors in yeast, repeat test, confirmation, luminescence, single concentration, retest | inhibition, % at 10 µM | actives 53% (n = 1,000) | shares compounds with NLRP3 yeast inh | yeast expressing human NALP3, luminescence read-out | AID 488794, 2010
* = called active by the depositor. Hits are enriched below; roughly 2.5% of the tested compounds scored in any of these assays. Rule as the data show it, unless noted: active = inhibition above about 50%; inactive = the rest.

What do the screens show for `CC1(C)C[C@H]2C3=CCC4[C@@]5(C)CC[C@H](O[C@@H]6O[C@H](C(=O)O)[C@@H](O)[C@H](O)[C@H]6O)[C@@](C)(CO)C5CC[C@@]4(C)[C@]3(C)C[C@H](O)[C@@]2(CO)[C@@H](O)[C@@H]1O` (some centres undefined)?
MC4R ag barr: -0.5; NLRP3 yeast inh: 9.3; Bfl-1 A1 inh: 1.9; Tb MetRS inh: -0.1; MC4R antag cAMP: 19.5

Results for CC(C)Cn1c2ccccc2c2cc(C(=O)O)ccc21 ?
MC4R ag barr: -1.8; NLRP3 yeast inh: -123.3; NALP1 yeast inh: -9.1; Bfl-1 A1 inh: 0.4; Tb MetRS inh: 0.8; MC4R antag cAMP: 18.1; NALP3 yeast conf: 8.6

What do the screens show for `Cn1c(C(=O)N2CCCc3ccccc32)cc2sccc21`?
MC4R ag barr: 1.4; NLRP3 yeast inh: 51.3*; NALP1 yeast inh: -1.7; Bfl-1 A1 inh: 0.4; Tb MetRS inh: -0.5; MC4R antag cAMP: -1.4; NALP3 yeast conf: 64.2*; Casp1-ASC yeast: 39.8; NALP3 yeast rt: 35.2

Results for CS(=O)(=O)c1ccc(-c2cccc(NC(=O)c3ccco3)c2)nn1 ?
MC4R ag barr: -1.5; NLRP3 yeast inh: 1.4; Bfl-1 A1 inh: -0.3; Tb MetRS inh: -0.1; MC4R antag cAMP: 1.8

What do the screens show for `COc1ccc(NC(=O)CN(C)C(=O)c2ccc(-c3ccccc3Cl)o2)cc1`?
MC4R ag barr: -0.5; NLRP3 yeast inh: 5.4; Bfl-1 A1 inh: -0.7; Tb MetRS inh: 4.0; MC4R antag cAMP: -4.2

Results for O=C1CN2C(=Nc3ccc(Br)cc3C2c2ccccc2)CCN1 (centres undefined) ?
MC4R ag barr: -0.9; NLRP3 yeast inh: 5.1; NALP1 yeast inh: 1.8; Bfl-1 A1 inh: -0.6; Tb MetRS inh: -0.5; MC4R antag cAMP: 2.6

How did CCOc1ccc(N2C(=O)CC(N(CCc3ccccc3)C(=O)/C=C/C(=O)O)C2=O)cc1 (centres undefined) do in these assays?
MC4R ag barr: -0.3; NLRP3 yeast inh: 19.5; NALP1 yeast inh: 1.5; Bfl-1 A1 inh: 0.1; Tb MetRS inh: -1.1; MC4R antag cAMP: 0.4

Results for O=C(NN1C(=O)c2cc(Br)ccc2NC1c1ccccc1Cl)c1ccncc1 (centres undefined) ?
MC4R ag barr: -1.7; NLRP3 yeast inh: 11.5; NALP1 yeast inh: 22.1; Bfl-1 A1 inh: -0.8; Tb MetRS inh: -0.8; MC4R antag cAMP: -5.9

How did Cc1[nH]nc(Nc2ccc(Br)cc2)c1[N+](=O)[O-] do in these assays?
MC4R ag barr: -2.2; NLRP3 yeast inh: 52.2*; NALP1 yeast inh: 4.4; Bfl-1 A1 inh: 0.1; Tb MetRS inh: 0.3; MC4R antag cAMP: 9.9; NALP3 yeast conf: 46.1

What do the screens show for `Cc1cc(C(=O)N2CCc3c([nH]c4ccccc34)C2c2cccc(Cl)c2)nn1C` (centres undefined)?
MC4R ag barr: 0.2; NLRP3 yeast inh: 9.7; NALP1 yeast inh: -4.0; Bfl-1 A1 inh: -0.1; Tb MetRS inh: 1.5; MC4R antag cAMP: 0.7

Results for Nc1ccc(N=Nc2ccc(N)cc2)cc1 ?
MC4R ag barr: -0.9; NLRP3 yeast inh: 35.0; NALP1 yeast inh: 16.8; Bfl-1 A1 inh: -1.6; Tb MetRS inh: -0.6; MC4R antag cAMP: -5.1

How did CC(=O)c1cccc(OCc2cc(C(=O)N3C[C@@H](C)O[C@@H](C)C3)no2)c1 do in these assays?
MC4R ag barr: 0.1; NLRP3 yeast inh: 15.9; NALP1 yeast inh: 4.0; Bfl-1 A1 inh: -0.8; Tb MetRS inh: 0.1; MC4R antag cAMP: 1.3

What do the screens show for `Cc1cc(NC(=O)C(C)SCC(=O)OC(C)C(=O)Nc2ccc(F)cc2Cl)no1` (centres undefined)?
MC4R ag barr: -1.8; NLRP3 yeast inh: 8.5; Bfl-1 A1 inh: -0.7; Tb MetRS inh: -0.1; MC4R antag cAMP: 11.6

What do the screens show for `NCCc1nnc(SCC(=O)c2ccc(Cl)cc2)o1`?
MC4R ag barr: -3.2; NLRP3 yeast inh: 56.3*; NALP1 yeast inh: 30.5; Bfl-1 A1 inh: 0.4; Tb MetRS inh: -0.1; MC4R antag cAMP: -3.6; NALP3 yeast conf: 71.2*

How did O=C(c1cc(-c2cccc(Cl)c2)on1)N1CCCC1 do in these assays?
MC4R ag barr: -0.2; NLRP3 yeast inh: 58.9*; NALP1 yeast inh: 25.8; Bfl-1 A1 inh: -1.2; Tb MetRS inh: -0.1; MC4R antag cAMP: 14.9; NALP3 yeast conf: 76.7*; Casp1-ASC yeast: 76.2*; NALP3 yeast rt: 64.4*

Results for O=C1CN(C(=O)COc2ccc(Cl)c(Cl)c2)c2ccccc2N1 ?
MC4R ag barr: 3.5; NLRP3 yeast inh: 24.8; Tb MetRS inh: -0.3; MC4R antag cAMP: 16.5

What do the screens show for `Cc1cccc(C)c1-n1nnnc1C(c1ccnc2ccccc12)N1CCN(C/C=C/c2ccccc2)CC1` (centres undefined)?
Tb MetRS inh: -0.4

What do the screens show for `C/C(=N\NC(=O)c1ccc(Cl)cc1)c1ccccn1`?
MC4R ag barr: -4.5; NLRP3 yeast inh: 71.8*; NALP1 yeast inh: 36.2*; Bfl-1 A1 inh: -4.9; Tb MetRS inh: 0.6; MC4R antag cAMP: 9.2; NALP3 yeast conf: 85.5*; Casp1-ASC yeast: 94.0*; NALP3 yeast rt: 83.4*

What do the screens show for `Cc1noc(C)c1C(=O)Nc1nc2ccc(F)cc2s1`?
MC4R ag barr: -2.2; NLRP3 yeast inh: 65.2*; Bfl-1 A1 inh: -15.4; Tb MetRS inh: -0.3; MC4R antag cAMP: 6.1; NALP3 yeast conf: 49.8*; Casp1-ASC yeast: 62.5*; NALP3 yeast rt: 54.4*

What do the screens show for `O=C(Oc1cc(=O)oc2c1c(=O)n1c3c(cccc23)CC1)c1ccc(F)cc1`?
MC4R ag barr: -1.3; NLRP3 yeast inh: 57.9*; NALP1 yeast inh: 2.2; Bfl-1 A1 inh: -0.4; Tb MetRS inh: -0.5; MC4R antag cAMP: 6.5; NALP3 yeast conf: 73.8*

What do the screens show for `COc1cc(CNC(C)c2ccccc2)cc(Cl)c1OCC(=O)Nc1ccccc1` (centres undefined)?
MC4R ag barr: -1.8; NLRP3 yeast inh: 53.0*; NALP1 yeast inh: 3.5; Bfl-1 A1 inh: -1.5; Tb MetRS inh: -0.9; MC4R antag cAMP: 5.8; NALP3 yeast conf: 44.0
